Only some compounds are listed: those with a hit (about 2.5% of all), similar ones and a draw of the others.
SIAE inh = inhibitors of human sialic acid acetylesterase SIAE; 370,000 compounds, 0.69% hits; Q9HAT2; SIAE FP-Rh probe binding, fluorescence polarization; inhibition, % at 9.66 µM;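 active means inhibition above a cutoff: mean of compounds within the control limits plus 3 SD of those, cut at about 17% in these data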
Target sequence (Q9HAT2 whole entry, looked up): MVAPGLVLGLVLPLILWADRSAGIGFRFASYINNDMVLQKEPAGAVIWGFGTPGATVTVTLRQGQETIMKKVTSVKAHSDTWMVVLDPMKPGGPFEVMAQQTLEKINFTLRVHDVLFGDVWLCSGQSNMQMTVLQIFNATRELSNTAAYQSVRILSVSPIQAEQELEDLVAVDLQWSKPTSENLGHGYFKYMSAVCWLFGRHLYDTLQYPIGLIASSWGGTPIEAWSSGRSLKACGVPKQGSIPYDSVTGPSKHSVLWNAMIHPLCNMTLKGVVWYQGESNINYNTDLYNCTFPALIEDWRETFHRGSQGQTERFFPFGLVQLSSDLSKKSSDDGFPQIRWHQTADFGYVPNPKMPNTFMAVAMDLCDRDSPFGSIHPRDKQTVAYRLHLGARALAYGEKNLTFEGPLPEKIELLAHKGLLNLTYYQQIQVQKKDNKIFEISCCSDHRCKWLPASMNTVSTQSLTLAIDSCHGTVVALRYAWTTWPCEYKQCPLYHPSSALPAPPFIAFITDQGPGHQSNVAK
TCR CD3 inh = human TCR-CD3 binding inhibition; 360,000 compounds, 0.37% hits; inhibition, % at 9.4 µM; TAMRA-labeled TCR probe fluorescence, biochemical; AID 651800; in the data active means inhibition above about 19%;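 further: recombinant mutant TCR 2C K166C tagged with TAMRA read by polarization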
HTRA1 inh = blocks human HTRA1 serine peptidase; Q92743; recombinant HTRA1, FP-rhodamine activity-based probe, fluorescence polarization; inhibition, % at 5.96 µM; 340,000 compounds, 0.5% hits; AID 504803; in the data active means inhibition above about 36%
mABHD4 FP = inhibits mouse alpha/beta hydrolase domain 4; AID 720543; purified mABHD4, FP-Rh probe fluorescence polarization; inhibition, % at 8.92 µM; Q8VD66; 370,000 compounds, 0.54% hits;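 active means inhibition exceeding the mean over every tested compound plus 3 SD, cut at about 30% in these data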
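Assay system: mABHD4 protein; medium: HEPES pH 7.0, NaCl, Pluronic buffer; dosing: 8.92 µM, single dose; schedule: 45 min + 60 min at 25 °C; signal: FP readout, ex 525 nm / em 598 nm; read-out: normalized percent inhibition of probe labeling; repeats: single replicate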
PRMT1 FP inh = PRMT1 (human) inhibition, primary screen. recombinant PRMT1, activity-based probe fluorescence polarization. inhibition, % at 2.79 µM. Q99873. 370,000 compounds, 1.3% hits. AID 652257;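 active means inhibition above about 21% made by adding two undisclosed values, limit read from the data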
PRMT1 inh conf = PRMT1 (human) inhibition, FP confirmation | recombinant His-PRMT1, activity-based probe fluorescence polarization | AID 687036 | inhibition, % at 2.79 µM | 3,300 compounds, 42% hits | shares compounds with PRMT1 FP inh;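 active means mean inhibition across replicates above the hit cutoff derived for the earlier primary screen, cut at about 22% in these data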
Large screens that a line does not name were inactive (follow-up assays come after a bar, where shown).

CCOC(=O)c1c(SCCN2CCCC2)n(-c2ccccc2)c(=S)n(-c2ccccc2)c1=O	PRMT1 FP inh 52 | PRMT1 inh conf 40
O=C(NNc1nc(-c2ccccc2)cs1)c1cccs1	PRMT1 FP inh 51 (no result: HTRA1 inh) | PRMT1 inh conf inactive
CSc1ccc(C=Nn2c(-c3cc(C)[nH]n3)n[nH]c2=S)cc1	none (no result: TCR CD3 inh, HTRA1 inh)
Cc1nc(Nc2ccc(Cl)c(Cl)c2)sc1C(/C=C/c1ccc2c(c1)OCO2)=NNc1ccc([N+](=O)[O-])cc1[N+](=O)[O-]	none
COc1ccc(N2C(=O)CC(Sc3nc4ccccc4s3)C2=O)cc1OC (stereo not given)	PRMT1 FP inh 26.2 | PRMT1 inh conf 22.9
Cc1cc(S(=O)(=O)Nc2ccc(N3CCOCC3)cc2)ccc1Br	PRMT1 FP inh 29 | PRMT1 inh conf inactive
CCOCCCNc1nc(=S)[nH]c2cc(OC)c(OC)cc12	none
COC/C=C/C1=CC2=CC(=O)C(C)(OC(=O)C3CCCC3)C(=O)C2=CO1 (stereo not given)	PRMT1 FP inh 46.4 | PRMT1 inh conf 24.4
O=C(NC1CC2CCCC(C1)N2C(=O)Nc1ccccc1Cl)C1CC1 (stereo not given)	none
CCN(CC)CCCNC(=O)c1ccccc1C	none
Cc1nc(SCC(=O)c2cccc([N+](=O)[O-])c2)n[nH]1	PRMT1 FP inh 30.1 | PRMT1 inh conf inactive
O=C(c1cccc(-n2cccc2)c1)N1CCN(S(=O)(=O)c2ccccc2Br)CC1	none
Cc1ccc(CN2C(=O)C(CC(C)C)Nc3ncnc(N4CCN(c5ccccn5)CC4)c32)cc1 (stereo not given)	none
O=C(CCNc1ccc(F)cc1)c1cccc([N+](=O)[O-])c1	PRMT1 FP inh 31.6 | PRMT1 inh conf 39.4
O=C(O)Cn1cc(/C=N/Nc2ccc([N+](=O)[O-])cn2)c2ccccc21	PRMT1 FP inh 28 | PRMT1 inh conf inactive
C=CCn1c(=S)[nH]c2scc(-c3ccc(C)o3)c2c1=O	PRMT1 FP inh 28 | PRMT1 inh conf inactive
O=C(CSc1ccc(-c2cccs2)nn1)c1cccs1	PRMT1 FP inh 27.9 | PRMT1 inh conf inactive
CCC1CCCCN1S(=O)(=O)c1ccc(NC(=O)c2ccncc2)cc1 (stereo not given)	none
Cc1ccc(NC(=O)CN(C)C(=O)CNC(=O)c2sc3ccccc3c2Cl)cc1	none
Cc1ccc(-n2sc3ccccc3c2=O)cc1S(=O)(=O)N1CCCCC1	PRMT1 FP inh 101.4 | PRMT1 inh conf 84.1
COC(=O)c1ccccc1NC(=O)c1nc(S(=O)(=O)Cc2ccccc2)ncc1Cl	none
c1coc(-c2nnc3sc(Cc4cccs4)nn23)c1	PRMT1 FP inh 64 | PRMT1 inh conf inactive
Cc1cccc(NC(=O)CN2C(=O)N/C(=C\c3ccc(-c4cccc(C(=O)O)c4)o3)C2=O)c1	PRMT1 FP inh 27 | PRMT1 inh conf inactive
Cc1cc(NC(=O)/C=C\C(=O)O)c([N+](=O)[O-])cc1C	PRMT1 FP inh 47 | PRMT1 inh conf inactive
COc1ccc(OC)c(CN2C(=O)c3ccccc3C2c2nnnn2-c2ccc3c(c2)OCCO3)c1 (stereo not given)	none (no result: HTRA1 inh)
O=C1/C(=C\c2ccc(-c3ccccc3Cl)o2)SC(=S)N1CC1CCCO1 (stereo not given)	none
COc1ccc(/C=C2\SC(=S)N(N3C(=O)CCC3=O)C2=O)cc1O	PRMT1 FP inh 49 | PRMT1 inh conf inactive
Cc1nn(C)cc1/C=N/NC(=S)Nc1ccccc1	PRMT1 FP inh 39 | PRMT1 inh conf inactive
Cc1cc(C)c(C)c(S(=O)(=O)N2C(=S)NC(=O)C2CC(C)C)c1C (stereo not given)	none
Cc1ccc(C(=O)OCC(=O)N(C)C2CCS(=O)(=O)C2)cc1S(=O)(=O)N1CCCCC1 (stereo not given)	none
CC1(C)Cc2c(C#N)c(N3CCCC3)nc(-c3ccco3)c2CO1	PRMT1 FP inh 26.6 | PRMT1 inh conf 25.8
Cn1cc(Br)c(-c2cccc(NC(=O)CCC(=O)O)c2)n1	none
N#Cc1nccnc1S(=O)(=O)c1cccs1	PRMT1 FP inh 84.2 (no result: HTRA1 inh) | PRMT1 inh conf 82.3
Cn1cccc1[C@]1(O)C(=O)Nc2ccc(F)cc21	none (no result: TCR CD3 inh, HTRA1 inh)
C/C=C\C=C/C(=O)Nc1cccc(C2=NOC3(C2)C[C@@H](C(N)=O)N(C(=O)CCCCC)C3)c1 (stereo not given in full)	PRMT1 FP inh 25 | PRMT1 inh conf 65
Cc1nnc(SCC(=O)NNC(=O)COc2ccc(Cl)cc2)s1	none
O=C(c1cccc(Cl)c1)N1CCC2CC1c1cc(-c3ccccc3)ccc12 (stereo not given)	none
O=[N+]([O-])c1cccc(N=Cc2sc3ccccc3c2O)c1	PRMT1 FP inh 40 (no result: HTRA1 inh) | PRMT1 inh conf 25
CC1(C)CC2(CC(C)(C(=O)CSc3nc4ccccc4s3)OC2=O)C(=O)O1 (stereo not given)	none
O=C(NC(Cc1c[nH]c2ccccc12)C(=O)Nc1ccc(OC(F)(F)F)cc1)c1cccs1 (stereo not given)	none
Cn1nnnc1SCC(=O)Nc1nc2c(s1)CCCC2	none
COc1ccc(N2C(=O)CC(N3CCN(c4ccccc4)CC3)C2=O)cc1 (stereo not given)	none
Cc1cccc(C(=O)OCC(=O)NC(C)CCc2ccccc2)c1 (stereo not given)	none
CCN(CC)C(=O)CSc1nnc2nnc3cc(OC)ccc3n12	PRMT1 FP inh 29 (no result: HTRA1 inh) | PRMT1 inh conf 26
O=C(O)c1ccc(CN2C[C@@H](CO)O[C@@H](n3cnc4c(NCc5ccc(F)cc5)ncnc43)C2)cc1	none (no result: HTRA1 inh)
O=C(NCc1ccc(Cl)s1)C1CCC(=O)N(CCc2ccccn2)C1 (stereo not given)	none
CC1(C)N=C(N)N=C(N)N1CCCCc1ccccc1	none
O=C(NC(=S)NC(=O)c1ccccc1F)c1ccccc1F	PRMT1 FP inh 28 | PRMT1 inh conf inactive
CC(C)Oc1cccc(-c2n[nH]c(=S)n2N=Cc2ccc(O)cc2O)c1	PRMT1 FP inh 37 (no result: TCR CD3 inh, HTRA1 inh) | PRMT1 inh conf inactive
Cc1ccc(C(=O)/C=C/C(=O)O)cc1	PRMT1 FP inh 40 | PRMT1 inh conf 30
C=CCn1c(SCC(=O)OC(C)C)nnc1-c1ccc(C)cc1	PRMT1 FP inh 40 (no result: TCR CD3 inh, HTRA1 inh) | PRMT1 inh conf inactive
O=C(Cc1n[nH]c(=O)c2ccccc12)NC(c1ccccc1)c1ccccc1	none
NC(=O)CC(NC(=O)c1ccccc1)c1ccc(N2CCN(c3ccccc3)CC2)c([N+](=O)[O-])c1 (stereo not given)	none
Cc1ccc(/C=C/C(=O)c2ccc(O)cc2)cc1	none
CCN(CC)C(=S)SCC(=O)Nc1nc(=O)c2ccccc2s1	PRMT1 FP inh 44 | PRMT1 inh conf inactive
C#CCNc1cc(-c2ccccc2)nc2ncnn12	none
c1ccc(-c2nc(-c3ccco3)cs2)nc1	PRMT1 FP inh 51 | PRMT1 inh conf inactive
OCCn1c(CSc2nnc(-c3ccco3)n2-c2ccccc2)nc2ccc(Cl)cc21	PRMT1 FP inh 39 | PRMT1 inh conf 34
O=C(CSC1=NCCS1)Nc1ccc(S(=O)(=O)NC2CCCCC2)cc1	PRMT1 FP inh 29 | PRMT1 inh conf 26

Screening results as filed in PubChem.
